Activity calls are given as the source filed them. The rule behind the calls is not given here.

Assay [1] deals with T1, Aminopeptidase N (Sus scrofa, UniProt P15145).
T1 sequence (P15145 whole entry): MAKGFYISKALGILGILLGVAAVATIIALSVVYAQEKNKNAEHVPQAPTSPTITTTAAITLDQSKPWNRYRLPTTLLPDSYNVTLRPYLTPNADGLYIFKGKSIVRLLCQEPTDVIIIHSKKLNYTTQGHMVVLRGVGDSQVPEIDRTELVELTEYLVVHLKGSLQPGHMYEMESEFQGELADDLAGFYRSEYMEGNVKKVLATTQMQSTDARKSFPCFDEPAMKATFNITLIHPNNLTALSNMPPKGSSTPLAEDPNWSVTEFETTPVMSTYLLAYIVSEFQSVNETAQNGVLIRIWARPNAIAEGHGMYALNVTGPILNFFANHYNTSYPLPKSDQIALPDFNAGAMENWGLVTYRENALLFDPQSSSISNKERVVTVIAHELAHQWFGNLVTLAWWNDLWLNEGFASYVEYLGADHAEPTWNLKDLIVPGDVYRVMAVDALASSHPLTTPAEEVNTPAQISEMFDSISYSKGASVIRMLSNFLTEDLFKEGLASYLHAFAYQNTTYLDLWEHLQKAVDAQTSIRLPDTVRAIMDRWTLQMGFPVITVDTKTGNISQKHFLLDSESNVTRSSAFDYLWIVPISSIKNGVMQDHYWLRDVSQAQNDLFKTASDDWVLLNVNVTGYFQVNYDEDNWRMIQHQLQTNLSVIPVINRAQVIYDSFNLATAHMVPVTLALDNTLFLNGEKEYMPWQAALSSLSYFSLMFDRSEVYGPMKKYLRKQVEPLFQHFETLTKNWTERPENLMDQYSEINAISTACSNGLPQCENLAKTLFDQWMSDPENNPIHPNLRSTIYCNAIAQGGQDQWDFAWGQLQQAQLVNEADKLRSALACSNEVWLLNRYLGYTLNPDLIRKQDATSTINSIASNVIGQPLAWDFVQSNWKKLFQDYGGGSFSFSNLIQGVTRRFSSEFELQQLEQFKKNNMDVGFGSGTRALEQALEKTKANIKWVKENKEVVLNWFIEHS
The assay is described as follows: Inhibition of APN in porcine kidney microsomes preincubated for 5 mins before L-leu-p-nitroanilide substrate addition for 30 mins by plate reader analysis.

The target of assay [2] is Histone deacetylase (HDAC1 and HDAC2) (Homo sapiens, UniProt Q13547+Q92769). The assay is described as follows: Inhibition of HDAC1/HDAC2 in human HeLa cells nuclear extract preincubated for 5 mins before Boc-Lys (acetyl)-AMC substrate addition for 30 mins by microplate reader analysis. It is filed as cell-based.
The subject of assay [3] is H22. Put plainly: Antimetastasis activity against mouse H22 cells implanted in mouse assessed as inhibition of tumour growth at 80 mg/kg/day, po administered 6 days/week for 2 weeks. It counts as functional. The method in brief:
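H22 tumour cells given to mice via the caudal vein; animals randomly divided into 3 groups. Control received the same volume of excipient; the other groups received inhibitor orally at 80 mg/kg/day, 6 days/week for 2 weeks.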

In assay [4] the test system is ES2. Put plainly: Antiinvasive activity against human ES2 cells assessed as reduction in cell invasion at 150 uM after 8 hrs by crystal violet staining based Matrigel assay. It counts as functional. The method in brief: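 Matrigel-coated transwell chambers rehydrated 2 h in RPMI-1640 + 1% FBS; lower chamber RPMI-1640 + 10% FBS. Compounds in 1% FBS medium added to the upper chamber with ES-2 cells (1 × 10^5/well) at the same time; invasion 8 h at 37 °C. Non-invaded cells swabbed off; remaining cells fixed, stained with 0.1% crystal violet, counted in five random fields (×100) per insert; mean of three independent experiments.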

The target in assay [5] is Aminopeptidase N (Homo sapiens, UniProt P15144). The assay is described as follows: Inhibition of APN in human ES2 cells preincubated for 5 mins before L-leu-p-nitroanilide substrate addition for 1 hr by photometry. It is filed as cell-based. The method in brief:
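ES-2 ovarian clear cell carcinoma cell suspension (1 × 10^5 cells/well) used as the APN source in 10 mM PBS pH 7.4; inhibitors in buffer with 0.2% DMSO final. Pre-incubation 5 min at room temperature, then L-Leu-p-nitroanilide added, 1 h at 37 °C. Supernatant after centrifugation read by UV-Vis spectrophotometry; IC50 from regression of concentration/inhibition-rate data.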

Chain of Aminopeptidase N (Homo sapiens, UniProt P15144) (P15144 whole entry): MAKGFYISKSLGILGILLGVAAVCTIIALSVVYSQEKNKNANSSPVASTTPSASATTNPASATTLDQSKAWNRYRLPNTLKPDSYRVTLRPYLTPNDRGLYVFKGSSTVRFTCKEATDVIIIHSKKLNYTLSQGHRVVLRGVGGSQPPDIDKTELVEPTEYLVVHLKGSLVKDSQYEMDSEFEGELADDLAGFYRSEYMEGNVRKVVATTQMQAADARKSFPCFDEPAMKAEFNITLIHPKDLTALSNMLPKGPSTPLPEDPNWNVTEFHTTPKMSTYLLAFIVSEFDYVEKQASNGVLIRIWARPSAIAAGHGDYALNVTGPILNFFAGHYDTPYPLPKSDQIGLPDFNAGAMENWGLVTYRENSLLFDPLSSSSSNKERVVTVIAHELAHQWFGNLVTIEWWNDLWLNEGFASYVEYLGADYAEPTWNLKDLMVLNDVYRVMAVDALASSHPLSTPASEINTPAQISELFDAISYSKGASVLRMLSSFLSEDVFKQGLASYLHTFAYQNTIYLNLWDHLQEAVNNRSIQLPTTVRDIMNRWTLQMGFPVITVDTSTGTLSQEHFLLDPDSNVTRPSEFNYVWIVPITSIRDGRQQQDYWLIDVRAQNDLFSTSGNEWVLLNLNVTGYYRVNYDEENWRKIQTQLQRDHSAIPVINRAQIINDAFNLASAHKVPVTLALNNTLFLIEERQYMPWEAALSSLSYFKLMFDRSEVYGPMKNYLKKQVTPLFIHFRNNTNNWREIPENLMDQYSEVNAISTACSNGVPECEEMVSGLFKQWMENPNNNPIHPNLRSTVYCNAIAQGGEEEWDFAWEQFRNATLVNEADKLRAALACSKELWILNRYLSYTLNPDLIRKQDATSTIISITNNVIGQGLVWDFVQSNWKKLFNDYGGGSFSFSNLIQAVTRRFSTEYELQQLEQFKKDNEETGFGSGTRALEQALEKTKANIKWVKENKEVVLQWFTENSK

`Cc1ccc(NC(=O)N[C@@H](CC(C)C)C(=O)NO)cc1Cl`: the IC50 in assay [1] was 90 nM; in assay [2] it was greater than 100000 nM.

`Cc1ccc(CNC(=O)N[C@@H](CC(C)C)C(=O)NO)cc1C`: the results for the IC50 in assay [1] and in assay [2] were 440 nM and greater than 100000 nM, respectively.

`CC(C)C[C@H](NC(=O)Nc1ccccc1)C(=O)NO`: the IC50 in assay [2] is greater than 100000 nM.

As for `Cc1ccc(NC(=O)N[C@@H](CC(C)C)C(=O)NO)c(C)c1`, the IC50 is 180 nM in assay [1] and greater than 100000 nM in assay [2].

As for `CC(C)C[C@H](NC(=O)Nc1c(C(C)C)cccc1C(C)C)C(=O)NO`, the IC50 is 50 nM in assay [1] and greater than 100000 nM in assay [2].

For `COc1ccc(NC(=O)N[C@@H](CC(C)C)C(=O)NO)c(OC)c1`, the half-inhibitory concentration (IC50) in assay [1] is 460 nM; in assay [2] it was greater than 100000 nM.

Turning to `Cc1cccc(CNC(=O)N[C@@H](CC(C)C)C(=O)NO)c1C`, the IC50 in assay [1] was 70 nM; in assay [2] it was greater than 100000 nM.

As for `CC(C)C[C@H](NC(=O)NCc1c(F)cccc1F)C(=O)NO`, the values for the IC50 in assay [1] and in assay [2] were 690 nM and greater than 100000 nM, respectively.

Consider `Cc1cccc(C)c1NC(=O)N[C@@H](CC(C)C)C(=O)NO`, for which, in assay [3], the inhibition in vivo at 80 mg/kg/day is 91.7%. The IC50 in assay [1] was 20 nM; in assay [2], greater than 100000 nM; in assay [5], 120 nM. In assay [4], the inhibition entry is “Active”.

In the case of `CC(C)C[C@H](NC(=O)NCc1ccc(F)cc1F)C(=O)NO`, the IC50 is 330 nM in assay [1] and greater than 100000 nM in assay [2].

On to `COc1ccc(CNC(=O)N[C@@H](CC(C)C)C(=O)NO)c(OC)c1`, for which the results for the IC50 in assay [1] and in assay [2] were 460 nM and greater than 100000 nM, respectively.

For the molecule `CC(C)C[C@H](NC(=O)Nc1c(F)cccc1F)C(=O)NO`, the IC50 was 230 nM in assay [1] and greater than 100000 nM in assay [2].

Turning to `CC(C)C[C@H](NC(=O)Nc1ccc(F)cc1F)C(=O)NO`, the results for the IC50 in assay [1] and in assay [2] were 340 nM and greater than 100000 nM, respectively.

For the molecule `CC(C)C[C@H](NC(=O)NCc1c(Cl)cccc1Cl)C(=O)NO`, the IC50 in assay [1] is 580 nM; in assay [2] it was greater than 100000 nM.

In the case of `CC(C)C[C@H](NC(=O)NCc1ccc(F)c(F)c1)C(=O)NO`, the results for the IC50 in assay [1] and in assay [2] were 420 nM and greater than 100000 nM, respectively.

As to `COc1ccc(NC(=O)N[C@@H](CC(C)C)C(=O)NO)cc1F`, the IC50 in assay [1] was 420 nM; in assay [2] it was greater than 100000 nM.

In the case of `CC(C)C[C@H](NC(=O)[C@@H](O)[C@H](N)Cc1ccccc1)C(=O)O` [UBENIMEX], the inhibition in vivo at 80 mg/kg/day in assay [3] was found to be 75.9%. Besides, in assay [4], the inhibition result is “Active”. The molecule also came in with a half-maximal inhibitory concentration (IC50) in assay [2] greater than 100000 nM.

In the case of `CCc1cccc(CC)c1NC(=O)N[C@@H](CC(C)C)C(=O)NO`, the IC50 in assay [1] was 30 nM; in assay [2], greater than 100000 nM; in assay [5], 280 nM. In assay [4], the inhibition result was “Active”.

On to `Cc1cc(C)c(NC(=O)N[C@@H](CC(C)C)C(=O)NO)c(C)c1`, for which the IC50 in assay [1] was 80 nM; in assay [2], greater than 100000 nM.

As for `CC(C)C[C@H](NC(=O)Nc1ccc(Cl)cc1Cl)C(=O)NO`, the 50% inhibitory concentration (IC50) in assay [1] was 560 nM; in assay [2] it was greater than 100000 nM.

In general, IC50 refers to the midpoint of a concentration-inhibition curve. The low end stands for higher potency, the high end for lower potency. As a reminder, the inhibition in vivo is the share of the control response that was lost under treatment.

For the origin of these results see ChEMBL document CHEMBL3763112, “Novel leucine ureido derivatives as aminopeptidase N inhibitors. Design, synthesis and activity evaluation” (Eur J Med Chem, 2016).
